Rows were chosen to be rich in hits. Some 1.9% of all compounds tested hit in one or more screens of this group.
SR-BI HDL uptake = inhibitors of SR-BI mediated HDL lipid uptake, primary screen, ldlA[mSR-BI] cells, fluorescence, single point. Scavenger receptor class B member 1 (Mus musculus), Q61009. 320,000 compounds, 0.96% hits. AID 488896, 2010. ldlA[mSR-BI] CHO cells, DiI-HDL uptake fluorescence, 3 h. inhibition, % at 12.5 µM;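 active = mean replicate inhibition of at least 70% and a set share of replicates each scoring 70 or more; inconclusive = meets just one of the two criteria; inactive = fails both criteria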
UBC13 polyUb = UBC13 polyubiquitin chain formation inhibitors, primary screen, biochemical, TR-FRET, uHTS. Ubiquitin-conjugating enzyme E2 N (Homo sapiens), P61088. inhibition, % at 20 µM. 330,000 compounds, 0.47% hits. AID 485273, 2010; in the data active = inhibition above about 45%, passing the limit was not always enough; inconclusive = no clear call, values can overlap the other calls
SR-BI DiI-HDL act = activators of SR-BI mediated DiI-HDL uptake, primary screen, ldlA[mSR-BI] CHO cells, DiI fluorescence | 320,000 compounds, 0.096% hits | activation, % at 12.5 µM | 3 h; 100 = double the neutral-control signal;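 active = mean replicate activation of at least 60% and every replicate at or above 60%; inconclusive = mean or all-replicate condition met, but not both; inactive = mean below 60% and not all replicates reaching 60%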
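Test system: SR-BI-overexpressing, LDLR-lacking CHO cells; Also added: labelled HDL, 10 µg/mL; Measured by: bottom-read cell fluorescence after medium removal, ex 550/em 595 nm; Timing: 3 h uptake period with compound, 37 °C; Buffer or medium: F12, 0.5% BSA, 25 mM HEPES; Doses: single compound concentration, delivered by pin transfer.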
Neddyl block = inhibitors of cullin neddylation, primary screen, biochemical, TR-FRET, uHTS, NAE and Ubc12. NEDD8-conjugating enzyme Ubc12 (Homo sapiens) + NEDD8-activating enzyme E1 regulatory …. inhibition, % at 25 µM. 360,000 compounds, 0.58% hits; in the data active = inhibition above about 36%
Target sequence (P61081 whole entry, looked up): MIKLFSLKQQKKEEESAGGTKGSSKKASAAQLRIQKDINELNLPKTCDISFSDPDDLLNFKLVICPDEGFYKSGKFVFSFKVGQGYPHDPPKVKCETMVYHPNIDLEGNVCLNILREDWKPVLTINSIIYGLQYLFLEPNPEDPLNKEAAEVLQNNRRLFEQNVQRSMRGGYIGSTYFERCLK
Target sequence (Q13564 whole entry, looked up): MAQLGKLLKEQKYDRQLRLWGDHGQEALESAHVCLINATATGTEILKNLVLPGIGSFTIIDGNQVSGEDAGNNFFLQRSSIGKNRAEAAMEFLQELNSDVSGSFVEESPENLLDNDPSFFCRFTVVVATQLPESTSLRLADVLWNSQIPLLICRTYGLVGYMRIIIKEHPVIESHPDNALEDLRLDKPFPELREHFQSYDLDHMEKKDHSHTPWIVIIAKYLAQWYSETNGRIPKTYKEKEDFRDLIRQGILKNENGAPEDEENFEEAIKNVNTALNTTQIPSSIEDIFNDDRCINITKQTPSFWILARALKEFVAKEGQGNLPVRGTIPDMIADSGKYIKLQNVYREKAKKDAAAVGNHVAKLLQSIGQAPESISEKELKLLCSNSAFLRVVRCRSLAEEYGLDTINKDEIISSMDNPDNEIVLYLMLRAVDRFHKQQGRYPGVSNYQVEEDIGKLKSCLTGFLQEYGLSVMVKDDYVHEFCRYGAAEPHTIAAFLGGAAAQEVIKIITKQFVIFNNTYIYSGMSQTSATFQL
Casp3 UBC13 ctr = CASP3 inhibitor validation, counterassay for project on UBE2N polyubiquitination blockers, biochemical, one dose | shares compounds with UBC13 polyUb | Recombinant caspase-3, Caspase-Glo 3/7 luminescence, 60 min | inhibition, % at 20 µM | 1,400 compounds, 4% hits | AID 488856, 2010;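 active = mean inhibition across replicates above about 26%, limit read from the data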
UBC13 confirm = UBC13 polyubiquitination inhibitors, single-point retest, confirmation, biochemical, TR-FRET, single concentration. shares compounds with UBC13 polyUb. inhibition, % at 10 µM. 1,400 compounds, 68% hits; in the data active = inhibition above about 45%; inconclusive = no clear call, values can overlap the other calls
Large screens that a line does not name were inactive (follow-up assays come after a bar, where shown); ! = a repeat was not active.

NC1=NC[C@H](Cc2ccc(O)cc2)N1CC1CCCCC1	none
COc1ccc(-n2ncc3c2CC(C)(C)CC3NC(=O)CCN2CCCCC2=O)cc1 (stereo not given)	none
O=S(=O)(NCCCCNS(=O)(=O)c1c(F)cccc1F)c1ccc2c(c1)OCCO2	none
CN(C)c1ccc(C(=O)N/N=C/c2ccccn2)cc1	none
O=C1c2cccc3cccc(c23)C(=O)N1CCc1ccccc1	UBC13 polyUb 51.3 | Casp3 UBC13 ctr inactive | UBC13 confirm inconclusive
O=[N+]([O-])c1ccc2[nH]c(O)c(N=NC(=S)NCC3CCCO3)c2c1 (stereo not given)	UBC13 polyUb 91 | Casp3 UBC13 ctr inactive | UBC13 confirm 94
COc1cc(NC(=O)c2ccccc2Cl)ccc1NC(=O)c1cccs1	none
CCN(CC)c1ncnc2c1ncn2[C@H]1CN(Cc2ccccc2)C[C@@H](COC(C)=O)O1	none (no result: SR-BI HDL uptake, UBC13 polyUb, SR-BI DiI-HDL act)
CC(C)c1ccc(N(CCc2ccccn2)C(=O)C(C)(C)C)cc1	none (no result: SR-BI HDL uptake, SR-BI DiI-HDL act)
O=C(CC[C@H]1O[C@@H](n2cnc3c(NC(=O)c4ccccc4)ncnc32)[C@H](O)[C@@H]1O)NCc1ccc(OC(F)(F)F)cc1	none (no result: SR-BI HDL uptake, UBC13 polyUb, SR-BI DiI-HDL act)
CCOC(=O)c1cc(-c2ccccc2)nc2c1c(C)nn2-c1ccccn1	UBC13 polyUb 61.8 (not shown: Neddyl block) | Casp3 UBC13 ctr inactive | UBC13 confirm inactive
O=C(O)c1cc(-c2ccc(Cl)s2)nc2ccccc12	none (not shown: Neddyl block)
O=c1c2c([N+](=O)[O-])cc([N+](=O)[O-])cc2sn1Cc1ccccc1	none
CC(C)(C)c1cc(C(=O)N/N=C/c2ccccn2)n[nH]1	UBC13 polyUb 62, SR-BI DiI-HDL act 320 | Casp3 UBC13 ctr inactive | UBC13 confirm inactive
Cc1cc(C2N=C(N)Nc3nc4ccccc4n32)c(C)n1-c1ccccc1Cl (stereo not given)	UBC13 polyUb 46 | Casp3 UBC13 ctr inactive | UBC13 confirm 55
COC(=O)/C(=N\OCc1ccc(C#N)cc1)c1c(C)nn(C)c1C	none (no result: SR-BI HDL uptake, SR-BI DiI-HDL act)
Cc1nc2c(-c3ccccc3)cnn2c(N)c1-c1ccccc1	none (not shown: Neddyl block)
CCc1cccc(NC(=O)CSC2=NS(=O)(=O)c3ccccc32)c1	UBC13 polyUb 47 | Casp3 UBC13 ctr inactive | UBC13 confirm inactive
CCN(C(=O)c1ccc(S(=O)(=O)N2CCOCC2)cc1)C1CCS(=O)(=O)C1 (stereo not given)	none
COc1ccc(C)cc1NC(=O)c1c([N+](=O)[O-])cnn1C	none
Nc1ncc([N+](=O)[O-])cc1S(=O)(=O)c1ccccc1	UBC13 polyUb 53.5 (no result: SR-BI HDL uptake, SR-BI DiI-HDL act) | Casp3 UBC13 ctr inactive | UBC13 confirm 48.7
Cc1c(NC(=O)CCCN2C(=O)c3cccc4cccc(c34)C2=O)c(=O)n(-c2ccccc2)n1C	UBC13 polyUb 81 | Casp3 UBC13 ctr inactive | UBC13 confirm 94
CCCCN1C(=N)N([C@@H](CCC)CN2CCC[C@H]2CN2C(N)=NC[C@H]2C(C)C)C[C@H]1[C@H](C)CC	none
COC(=O)C1=C(C)N(Cc2ccccc2)C(=NCc2ccc(OC)cc2)N[C@H]1c1cccc(F)c1	UBC13 polyUb 74.2 | Casp3 UBC13 ctr inactive | UBC13 confirm 65.6
COc1ccc(CNc2nc3ccccc3n2CCN2CCCCC2)cc1	none
O=C1OCCN1C(=O)[C@H]1[C@H](c2ccc(Cl)cc2)C(c2cccc(Cl)c2)=NN1c1ccccc1	UBC13 polyUb 50 (not shown: Neddyl block) | Casp3 UBC13 ctr inactive | UBC13 confirm inconclusive
CNC[C@@H](Cc1ccccc1)NC[C@@H](CC1CCCCC1)NCCCc1ccccc1	UBC13 polyUb 93.4 | Casp3 UBC13 ctr inactive | UBC13 confirm 75.8
COc1ccc(C(CNC(=O)C(CCSC)NC(=O)c2ccccc2OC)N2CCCCC2)cc1 (stereo not given)	none
Cc1nc(N)sc1C(=O)N/N=C/c1ccc([N+](=O)[O-])cc1	none (no result: SR-BI HDL uptake, SR-BI DiI-HDL act)
CCOc1ccc2c(c1)c(N=NC(N)=S)c(O)n2C	UBC13 polyUb inconclusive (no result: SR-BI HDL uptake, SR-BI DiI-HDL act)
CCC(OCC(O)CN1CCN(CCN2C(=O)c3cccc4cccc(c34)C2=O)CC1)c1ccccc1 (stereo not given)	UBC13 polyUb 82 | Casp3 UBC13 ctr inactive | UBC13 confirm 97
CCOC(=O)c1[nH]c2ccc(OC)cc2c1NC(=S)N1CCN(c2ccc(F)cc2)CC1	none
COc1cc(C(=O)COC(=O)c2ccc3c(c2)OCCO3)cc(OC)c1OC	none (no result: SR-BI HDL uptake, UBC13 polyUb, SR-BI DiI-HDL act)
CC1C(=O)N(Cc2cn(Cc3ccco3)nn2)CCS(=O)(=O)N1Cc1ccc(-c2ccccc2Cl)cc1 (stereo not given)	none (no result: SR-BI HDL uptake, UBC13 polyUb, SR-BI DiI-HDL act)
COc1cc(N)c(Cl)cc1C(=O)N[C@H]1CCN(CCCOc2ccc(F)cc2)C[C@H]1OC	SR-BI HDL uptake 75.4, UBC13 polyUb 67.8 | Casp3 UBC13 ctr inactive | UBC13 confirm 59.1
O=C(COc1ccc(F)cc1)NCCNC(=O)COc1ccc(F)cc1	none
CC(C)NC(=O)C1(C)CCN1Cc1cccc(C#N)c1 (stereo not given)	none (no result: SR-BI HDL uptake, UBC13 polyUb, SR-BI DiI-HDL act)
CN(C)CCCN(C(=O)c1ccc(C(=O)c2ccccc2)cc1)c1nc2cc3c(cc2s1)OCO3	UBC13 polyUb 72 | Casp3 UBC13 ctr inactive | UBC13 confirm 106
COc1ccc(OC)c2[nH]c(=O)c(CCNC(=O)c3ccc(S(=O)(=O)N4CCCC4)cc3)cc12	none
O=C(COC(=O)C1CCN(S(=O)(=O)c2ccc(Cl)c(C(F)(F)F)c2)CC1)NCC1CCCO1 (stereo not given)	none (no result: SR-BI HDL uptake, UBC13 polyUb, SR-BI DiI-HDL act)
CCN(Cc1ccccc1)S(=O)(=O)c1ccc(C(=O)N(CCCN(C)C)c2nc3cc4c(cc3s2)OCCO4)cc1	UBC13 polyUb 96 | Casp3 UBC13 ctr inactive | UBC13 confirm 114
CC1(c2ccc3ccccc3c2)NC(=O)N(CC(=O)NCC(C)(C)N2CCOCC2)C1=O (stereo not given)	none
O=C(CCc1nnc2ccc(N3CCCC3)nn12)Nc1ccc(F)c(F)c1	UBC13 polyUb 49.9 | Casp3 UBC13 ctr inactive | UBC13 confirm inconclusive
COc1cc(/C=C2\SC(=Nc3ccc(O)cc3)NC2=O)cc(OC)c1OC	none (no result: SR-BI HDL uptake, SR-BI DiI-HDL act, Neddyl block)
COc1ccc(C2CC(=O)c3cnc(N4CCc5ccccc54)nc3C2)cc1OC (stereo not given)	UBC13 polyUb 59.5 (no result: SR-BI HDL uptake, SR-BI DiI-HDL act, Neddyl block) | Casp3 UBC13 ctr inactive | UBC13 confirm inconclusive
C#CCOCCOCCOCCNc1nc(N2CCN(C(=O)CCCCCCCCCCNC(=O)[C@H]([C@@H](C)CC)n3cc(CCCCCN)nn3)CC2)nc(N2CCN(C(=O)CCCCCCCCCCNC(=O)[C@H]([C@@H](C)CC)n3cc(CCCCN=C(N)N)nn3)CC2)n1	UBC13 polyUb 125 | Casp3 UBC13 ctr inactive | UBC13 confirm 128
COc1ccccc1NC(=O)c1c(N=Cc2cccc([N+](=O)[O-])c2)cnn1C	UBC13 polyUb 77.3 | Casp3 UBC13 ctr inactive | UBC13 confirm 85.5
